Screening data (PubChem BioAssay)
The list is not random: actives were taken first. Their share in the collection is about 4.5%.
RGS4 act: RGS4 potentiators or activators, primary screen, cell-based, HEK293 M3R inducible RGS4, calcium flux. carbachol calcium flux Fluo4; stronger effect = lower value. 0.92% of 310,000 active. AID 463111, 2010. B-score at 10 µM;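 active = B-score of the integrated calcium signal more than 4 SD below the library mean, with starting fluorescence not abnormally high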;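 note: negative B-score means reduced calcium response which marks RGS4 activation or potentiation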
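Test system: HEK293 cells with stable M3R and inducible RGS4; also added: carbachol at ECmax as muscarinic agonist stimulus; schedule: dye loading 30 min 37 °C, buffer rest 30 min RT; technique: kinetic calcium fluorescence imaging with Fluo4-AM dye, 2 µM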
PHOSPHO1 inh: PubChem AID 1565; Phosphoethanolamine/phosphocholine phosphatase (Homo sapiens), Q8TCT1; recombinant PHOSPHO1, absorbance phosphatase assay; inhibition, % at 13.3 µM; 1.1% of 290,000 active; in the data active = inhibition above about 60%
Target sequence (Q8TCT1 whole entry, looked up): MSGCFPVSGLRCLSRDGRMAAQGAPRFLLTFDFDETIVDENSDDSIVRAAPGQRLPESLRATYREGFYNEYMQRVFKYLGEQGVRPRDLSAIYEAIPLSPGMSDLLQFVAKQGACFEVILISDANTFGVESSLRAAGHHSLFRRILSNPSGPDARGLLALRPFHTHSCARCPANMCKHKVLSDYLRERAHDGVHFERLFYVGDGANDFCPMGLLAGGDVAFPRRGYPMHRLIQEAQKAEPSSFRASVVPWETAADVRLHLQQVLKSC
MrgX1 agonist: agonists of human MrgX1 receptor, primary screen, HEK293 cells, Fluo-4 calcium flux; B-score at 10 µM; AID 588627, 2011; 0.44% of 310,000 active; Fluo-4 calcium fluorescence, agonist mode; stronger effect = higher value;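 active = calcium response B-score plate-corrected fluorescence ratio at least 3 library SD, with starting fluorescence B-score inside 5 SD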
Target sequence (Q96LB2 whole entry, looked up): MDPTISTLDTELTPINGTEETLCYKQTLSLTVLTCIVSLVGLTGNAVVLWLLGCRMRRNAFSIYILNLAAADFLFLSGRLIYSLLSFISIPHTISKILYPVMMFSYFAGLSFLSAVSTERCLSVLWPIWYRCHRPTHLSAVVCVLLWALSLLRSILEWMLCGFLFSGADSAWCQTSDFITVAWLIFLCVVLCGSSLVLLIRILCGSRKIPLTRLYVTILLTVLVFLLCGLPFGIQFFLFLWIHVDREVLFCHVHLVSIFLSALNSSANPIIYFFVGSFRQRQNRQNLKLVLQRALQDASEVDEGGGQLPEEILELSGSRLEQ
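Assay system: stable human MrgX1 HEK293 cell line. Quantity: 15,000 cells per well. Schedule: cells plated overnight, dye loaded 0.5 h 37 °C, 0.5 h room temperature. Detection: Fluo-4 NW calcium-flux fluorescence, kinetic read. Read-out basis: peak-minus-minimum fluorescence over baseline, converted to B scores. Control set: positive and negative control wells on each plate.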
MrgX1 PAM: positive allosteric modulators of MrgX1, primary screen, HEK293 cells, Fluo-4 calcium flux; 0.63% of 310,000 active; B-score at 10 µM; Mas-related G-protein coupled receptor member X1 (Homo sapiens), Q96LB2; FDSS; stronger effect = higher value; AID 588675, 2011;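 active = plate-corrected calcium response at least 3 library SD above typical, normal starting fluorescence, not activating the receptor alone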;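 note: compound read alongside a low EC10 to EC30 dose of BAM8-22 agonist; peak minus trough fluorescence over baseline measured at the second addition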
RGS4 block: RGS4 inhibitors, primary screen, cell-based, HEK293 M3R inducible RGS4, calcium flux; Fluo-4 calcium flux; stronger effect = higher value; triggered by carbachol at its EC20; B-score at 10 µM; 0.45% of 310,000 active; AID 463165, 2010;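 active = B-score, a plate-corrected calcium signal, over three deviations above library mean, with baseline fluorescence within five deviations of library mean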;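 note: RGS4 expression induced by doxycycline in cells with stable M3 receptor; B-score is computed from the integrated fluorescence ratio over baseline after carbachol; higher B-score means a larger calcium signal and so more RGS4 inhibition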
Target sequence (P49798 whole entry, looked up): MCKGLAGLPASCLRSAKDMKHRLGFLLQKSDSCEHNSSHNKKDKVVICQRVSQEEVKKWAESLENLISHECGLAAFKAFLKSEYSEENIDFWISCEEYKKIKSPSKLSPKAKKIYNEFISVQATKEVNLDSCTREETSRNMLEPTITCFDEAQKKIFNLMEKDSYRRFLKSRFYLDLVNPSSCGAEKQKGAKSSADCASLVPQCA
MrgX1 antagonist: antagonists of human MrgX1 receptor, primary screen, HEK293 cells, Fluo-4 calcium flux; AID 588676, 2011; B-score at 10 µM; 1.3% of 310,000 active; Mas-related G-protein coupled receptor member X1 (Homo sapiens), Q96LB2; BAM8-22 antagonism; stronger effect = lower value;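 active = calcium-response B-score plate-corrected more than 3 library SD below zero, starting fluorescence within 5 deviations, no agonist response on first addition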;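 note: peak minus trough fluorescence over baseline after final BAM8-22 challenge near maximal dose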
MrgX1 ant reconf: MrgX1 receptor antagonists, duplicate retest, confirmation, HEK293 cells, Fluo-4 calcium flux; remaining BAM8-22 calcium response % of control (stronger effect = lower value), % at 10 µM; AID 602420, 2012; shares compounds with MrgX1 antagonist; 19% of 2,300 active; BAM8-22 calcium flux; stronger effect = lower value;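 active = remaining agonist calcium response no higher than 100% minus 3 SD of agonist-only control wells, with starting fluorescence near control levels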;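 note: agonist BAM8-22 given at a near maximal EC90 to ECmax level; peak minus minimum fluorescence divided by baseline after agonist addition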
HEK293 Ca flux: nonspecific calcium signal in parental HEK293, confirmation, counter-screen for MrgX1 antagonist project, parental HEK293 cells, Fluo-4 calcium flux | shares compounds with MrgX1 antagonist | Fluo-4 calcium fluorescence, FDSS | fluorescence ratio F(max-min)/F0 at 10 µM | 2% of 4,000 active;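 active = duplicate-averaged calcium fluorescence ratio at least three times the standard deviation of buffer wells, a nonspecific response in parental cells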
HEK293 Ca counter: calcium response in parental HEK293 cells, primary screen, counter-screen for MrgX1 allosteric activator project, cell-based, Fluo-4 calcium flux, duplicate; Fluo-4 fluorescence ratio; stronger effect = higher value; 0.4% of 4,000 active; shares compounds with MrgX1 antagonist; AID 624114, 2012; fluorescence ratio F(max-min)/F0 at 10 µM;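 active = calcium fluorescence ratio, averaged over duplicates, at least 3 SD of the buffer-well ratio, meaning a nonspecific response in receptor-free cells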;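 note: untransfected parental HEK293 lacking MrgX1 used as counterscreen for MrgX1 allosteric activators; fluorescence change taken during the second addition on a kinetic imager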
HEK293 Ca cntr2: calcium response in parental HEK293 cells, primary screen, counter-screen for MrgX1 agonist project, cell-based, Fluo-4 calcium flux, duplicate, agonist mode. 8.7% of 4,000 active. AID 624115, 2012. shares compounds with MrgX1 antagonist. Fluo-4 calcium fluorescence (FDSS); stronger effect = higher value. fluorescence ratio F(max-min)/F0 at 10 µM;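 active = calcium fluorescence ratio at least three times the spread of buffer wells, meaning a non-specific response in parental cells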
Each line names hits and unclear results; the compound was inactive in the other large screens (follow-up assays come after a bar, where shown).

Cc1nc2ccc(NC(=O)COc3ccccc3F)cc2s1	MrgX1 antagonist -5.82 | MrgX1 ant reconf 80.4% | HEK293 Ca flux inactive | HEK293 Ca counter inactive | HEK293 Ca cntr2 inactive
CCOC(=O)c1cnc(-n2nc(C)cc2C)nc1NC1CCCC1	MrgX1 antagonist -4.7 | MrgX1 ant reconf inactive | HEK293 Ca flux inactive | HEK293 Ca counter inactive | HEK293 Ca cntr2 inactive
COc1ccc(Nc2nc(NCCO)nc(N3CCCC3)n2)cc1	MrgX1 antagonist -5.52 (no result: PHOSPHO1 inh) | MrgX1 ant reconf inactive | HEK293 Ca flux inactive | HEK293 Ca counter inactive | HEK293 Ca cntr2 inactive
CC(OC(=O)c1ccc(S(=O)(=O)NCc2ccco2)cc1)C(=O)Nc1ccc(Cl)cn1 (stereo not drawn)	MrgX1 antagonist -6.5 | MrgX1 ant reconf inactive | HEK293 Ca flux inactive | HEK293 Ca counter inactive | HEK293 Ca cntr2 inactive
Cc1csc(NC(=O)c2ccc(Cn3nc(C)c(Br)c3C)o2)n1	MrgX1 antagonist -4.78 | MrgX1 ant reconf 74.0% | HEK293 Ca flux inactive | HEK293 Ca counter inactive | HEK293 Ca cntr2 inactive
Nc1nc2c(nc(SCc3ccccc3Br)n2C2OC(CO)C(O)C2O)c(=O)[nH]1 (stereo not drawn)	none
COc1ccc(CNC(=O)C2CCCN2S(=O)(=O)c2ccc(Cl)cc2)cc1 (stereo not drawn)	MrgX1 antagonist -5.5 | MrgX1 ant reconf 84% | HEK293 Ca flux inactive | HEK293 Ca counter inactive | HEK293 Ca cntr2 inactive
COC(=O)Nc1ccc(S(=O)(=O)N2CCCC(C(=O)N3CCCCCC3)C2)cc1 (stereo not drawn)	none
COC(=O)C1CCN(S(C)(=O)=O)CC1	MrgX1 antagonist -4.6 | MrgX1 ant reconf inactive | HEK293 Ca flux inactive | HEK293 Ca counter inactive | HEK293 Ca cntr2 inactive
CCN1CCN(c2nc3c(C)cccn3c(=O)c2/C=C(\C#N)C(=O)NC)CC1	none
Nc1nc(N2CCN(c3ccccc3)CC2)n[nH]1	MrgX1 antagonist -5.7 | MrgX1 ant reconf inactive | HEK293 Ca flux inactive | HEK293 Ca counter inactive | HEK293 Ca cntr2 inactive
O=C(COc1ccc(CO)cc1)Nc1ccc(F)cc1	none
CCOc1ccc(OCCC(=O)OCC(=O)N2CCN(S(=O)(=O)c3ccc(Cl)cc3)CC2)cc1	none
CCC1(c2ccc(F)cc2)NC(=O)N(CC(=O)c2cc(C)n(C3CC3)c2C)C1=O (stereo not drawn)	MrgX1 antagonist -6.26 (no result: PHOSPHO1 inh) | MrgX1 ant reconf inactive | HEK293 Ca flux inactive | HEK293 Ca counter inactive | HEK293 Ca cntr2 51
COCc1cc(C)nc(N/N=C/c2ccc(Cl)c(Cl)c2)c1C#N	none
O=C(Nc1ccc(C(=O)N2CCCCC2)cc1)c1ccccc1Br	MrgX1 antagonist -5.6 | MrgX1 ant reconf inactive | HEK293 Ca flux inactive | HEK293 Ca counter inactive | HEK293 Ca cntr2 inactive
CN(C)S(=O)(=O)c1cccc(C(=O)NCCCn2ccnc2)c1	none
CNS(=O)(=O)c1cnccc1N1CCN(c2cccc(C(F)(F)F)c2)CC1	none
COC(=O)c1cc(-c2ccc(Br)cc2)on1	none
Cc1ccc(C(C(=O)NC2CCCC2)N(Cc2ccc(F)cc2)C(=O)c2csnn2)o1 (stereo not drawn)	MrgX1 antagonist -4.6 | MrgX1 ant reconf inactive | HEK293 Ca flux inactive | HEK293 Ca counter inactive | HEK293 Ca cntr2 inactive
CCOc1ccc(NC(=S)NC(=O)C2CCCC2)cc1	MrgX1 antagonist -5.38 | MrgX1 ant reconf inactive | HEK293 Ca flux inactive | HEK293 Ca counter inactive | HEK293 Ca cntr2 inactive
O=S(=O)(NCc1csc(-c2cccs2)n1)c1ccc(Cl)cc1	none
CCOc1ccc(-n2c(N)c(C(=O)N3CCN(C)CC3)sc2=S)cc1	none
O=C(c1cccc2ccccc12)N1CCN=C1SCc1ccc([N+](=O)[O-])cc1	none
CCCn1cnc2cc(NC(=O)c3cccs3)ccc21	none
Cc1ccc(-n2ncc3c(N4CCC(C(N)=O)CC4)ncnc32)c(C)c1	MrgX1 antagonist -10 | MrgX1 ant reconf inactive | HEK293 Ca flux inactive | HEK293 Ca counter inactive | HEK293 Ca cntr2 inactive
CCOC(=O)c1c(C)oc2c1c(C(c1cccnc1)N1CCN(C)CC1)c(O)c1ccccc12 (stereo not drawn)	none (no result: RGS4 act, MrgX1 agonist, MrgX1 PAM, RGS4 block, MrgX1 antagonist)
CCN1CCCC1CNC(=O)c1cc(NC(C)=O)c(N(C)C)cc1OC (stereo not drawn)	MrgX1 antagonist -6.5 | MrgX1 ant reconf inactive | HEK293 Ca flux inactive | HEK293 Ca counter inactive | HEK293 Ca cntr2 inactive
O=C(CCCCCNC(=O)c1ccccc1)C[N+](=O)[O-]	none
CC(C)[C@H](NC(N)=O)C(=O)Nc1ccc(F)c(Cl)c1	none
CN(C)C1C(=O)c2ccccc2C1=O	MrgX1 antagonist -5 | MrgX1 ant reconf inactive | HEK293 Ca flux inactive | HEK293 Ca counter inactive | HEK293 Ca cntr2 inactive
Cc1ccc(Sc2c([N+](=O)[O-])ncn2C)cc1	none
Cc1onc(-c2c(F)cccc2Cl)c1C(=O)Nc1nccs1	MrgX1 antagonist -4.62 | MrgX1 ant reconf inactive | HEK293 Ca flux inactive | HEK293 Ca counter inactive | HEK293 Ca cntr2 inactive
CCOC(=O)C1CCCN(C(=O)CCc2ccccc2)C1 (stereo not drawn)	MrgX1 antagonist -6.1 | MrgX1 ant reconf inactive | HEK293 Ca flux inactive | HEK293 Ca counter inactive | HEK293 Ca cntr2 inactive
Cc1ccc2c(c1)COc1c3ccc(C(=O)N[C@@H](CO)C(C)C)cc3nn1-2	MrgX1 antagonist -5.7 | MrgX1 ant reconf inactive | HEK293 Ca flux inactive | HEK293 Ca counter inactive | HEK293 Ca cntr2 inactive
COc1ccc(CNC(=O)COC(=O)Cc2ccsc2)cc1	MrgX1 antagonist -4.5 | MrgX1 ant reconf inactive | HEK293 Ca flux inactive | HEK293 Ca counter inactive | HEK293 Ca cntr2 inactive
CC1CN(C(=O)COC(=O)c2cc(Cl)ccc2Cl)CC(C)O1 (stereo not drawn)	none
CC1(/[N+]([O-])=C/c2ccc(F)cc2)CCCCC1=O (stereo not drawn)	none
O=C(c1ncc[nH]1)c1cccs1	none
